According to article PMC11911394 (Nature Communications, 2025):
Values belong to the compound of their own block, whether it stands above or below them.

Key:
nirFAST [1] = assay: Characterization of nirFAST with prototypical FAST; format: physicochemical; conditions: fluorogen bound to nirFAST
Procedure, shortened: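 His-tag-purified protein came from E. coli BL21(DE3) or Rosetta(DE3)pLysS, induced overnight with 1 mM IPTG at 16 °C and isolated on Ni-NTA. Spectra were recorded in PBS pH 7.4 at 25 °C on a plate reader. Quantum yield was measured in 96-well plates against a reference fluorogen:protein complex. Protein was 40 µM, with fluorogen usually 6 to 0.375 µM, giving >99% complex.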

zebrafish larvae = assay: Imaging of injected nirFAST-expressing HEK293T cells in zebrafish larvae; format: in vivo, zebrafish (Danio rerio); conditions: zebrafish larvae 4 dpf, 45 min of treatment
Procedure, shortened: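 HEK293T cells were transfected with a nirFAST-P2A-EGFP plasmid and, after 24 h, suspended at 10,000,000 cells/mL in serum-free DMEM. About 5–10 nL was microinjected near the heart of 2 dpf nacre larvae anesthetized with 0.02% MS-222. Larvae were raised at 28 °C, and green-positive ones were chosen. At 4 dpf they were incubated 45 min with fluorogen, anesthetized, mounted laterally in 0.8% low-melt agarose and imaged confocally.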

nirFAST [2] = assay: nirFAST labeling kinetics in live HeLa cells; format: cell-based; conditions: 10 µM fluorogen
[3] = test system: LAMP1–mCherry–FIREtag and nir-FIREmate–KIF17; assay: nirCATCHFIRE control of lysosome positioning; format: cell-based; conditions: HeLa cells co-expressing LAMP1–mCherry–FIREtag and nir-FIREmate–KIF17
[4] = format: physicochemical; conditions: exciting with red light
Procedure, shortened: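 Steady-state UV-Vis absorption and fluorescence spectra were recorded on a plate reader in PBS pH 7.4 at 25 °C.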

HeLa cells = assay: Cell viability assay; format: cell-based; conditions: at the dose used for imaging; HeLa and HEK293T (Supplementary Fig. 8)
Procedure, shortened: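 HeLa cells were grown in MEM with phenol red, Glutamax I, 1 mM sodium pyruvate, 1% non-essential amino acids, 10% FBS and 1% penicillin–streptomycin at 37 °C and 5% CO₂. They were exposed to fluorogen at the indicated concentrations for 24 h. Viability was read as CellTiter-Glo luminescence on a plate reader, per kit protocol.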

FQY of assembly with nirFAST (nirFAST [1]): 24%
Structure (SMILES): COc1cc(/C=C2\SC(=S)NC2=O)cc(OC)c1O [HBR-3,5DOM]

fluorescence of free fluorogen [4]: completely non-fluorescent
Structure (SMILES): COc1cc(/C=C/C=C2\SC(=S)NC2=O)cc(OC)c1O [HPAR-3,5DOM, (Z)-5-((E)-3-(4-hydroxy-3,5-dimethoxyphenyl)allylidene)-2-thioxothiazolidin-4-one]
detection of nirFAST-expressing HEK293T cells in larvae (zebrafish larvae): efficiently detected | time to complete labeling of nirFAST after fluorogen addition (nirFAST [2]): complete within twenty seconds | effect on lysosome positioning [3]: displacement of lysosomes from the perinuclear region to the cell periphery | toxicity for mammalian cells (HeLa cells): non-toxic

Second part, the compound before the results:

Structure (SMILES): Cc1cc(/C=C2\SC(=S)NC2=O)c(C)cc1O [HBR-2,5DM]
fluorescence activation by nirFAST (nirFAST [1]): failed to activate efficiently the fluorescence

Structure (SMILES): Cc1cc(/C=C2\SC(=S)NC2=O)ccc1O [HMBR]
fluorescence activation by nirFAST (nirFAST [1]): failed to activate efficiently the fluorescence

Structure (SMILES): Cc1cc(/C=C2\SC(=S)NC2=O)cc(C)c1O [HBR-3,5DM]
FQY of assembly with nirFAST (nirFAST [1]): 37%
